In article PMC8934255 (Cell chemical biology, 2021):

Columns and labels:
Pax2 [1] = conditions: at 10 μM; ref Grimley et al., 2017; cited from earlier work
Pax8 = Pax8 (Homo sapiens, UniProt Q06710); test: PRS4-Luc luciferase reporter assay, Pax8 activation; type: cell-based; conditions: compared with Pax2
[2] = test system: Pax2-negative SKOV-3 cells; test: Luciferase ATP; type: cell-based, human; conditions: only at 15 μM, tenfold the IC50, 18 hours
Pax2 expressing RCC = test: Phospho-histone H3 immunoblot; type: cell-based, human; conditions: 24 hours, vs vehicle
How it was run: (§1)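 Human RCC or SKOV-3 cells (RPMI 1640, 10% FBS) or HEK293 cells (DMEM, 10% FBS) were seeded at 5.0 × 10^4 cells/well and attached overnight. Cells had 24 h of increasing test compound concentrations or DMSO. Lysates were boiled 5 min at 95°C in 2X SDS buffer, separated on 8% or 15% gels, transferred to PVDF at 4°C and probed for phospho-H3 (Ser10), total H3 and β-actin. Significance was by ANOVA with Dunnett's test versus vehicle.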

[3] = Microsomal stability assay with NADPH-fortified mouse liver microsomes; type: in vitro ADME; conditions: for Half-life estimation in mouse liver microsomes: 1 μM compound, NADPH fortified, 5-60 min
How it was run: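 1μM test compound was incubated with 200μg pooled mouse liver microsomes in phosphate buffer (3.3mM MgCl2) with 4mg NADPH. Samples taken at 5, 10, 15, 30, 45 and 60 minutes were quenched with cold acetonitrile. After protein precipitation, supernatants were analyzed by LC/MS/MS and percent remaining plotted over time. Verapamil served as the high-clearance control.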

HEK293 cells = test: Phospho-histone H3 immunoblot in HEK293 cells lacking Pax2; type: cell-based, human; conditions: increasing concentrations, 24 hours
How it was run: as §1

Avpr2 = test: RT-PCR of Avpr2 expression in IMCD cells in high salt; type: cell-based, mouse; conditions: 5 μM, 500 mOsm/kg, 24 hours
UTA1/3 = test: RT-PCR of UTA1/UTA3 mRNA in IMCD cells in high salt; type: cell-based, mouse; conditions: 5 μM, high salt 24 hours
[4] = test system: ovarian carcinoma (SKOV-3) cells; test: Phospho-histone H3 immunoblot in Pax2-negative SKOV-3 cells; type: cell-based, human; conditions: each concentration tested, 24 hours, vs vehicle (DMSO)
How it was run: as §1

Pax2-positive RCC cells = test: Luciferase ATP; type: cell-based, human; conditions: each concentration tested, 18 hours
[5] = In vivo pharmacokinetics, plasma clearance in mice; design: species or system mouse
How it was run: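 Mice got one dose of test compound formulated at 3mg/mL in PBS with 20% DMSO and 50% PEG-400, given intravenously (5 mg/kg) or orally (15 mg/kg). Blood was drawn at 0.5, 2, 4 and 7 h and plasma isolated by centrifugation. Compound was measured by LC-MS/MS and plasma concentration plotted semi-logarithmically against time.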

[6] = test system: Pax2 binding site at the AVPR2 promoter; test: ChIP at the AVPR2 promoter in IMCD cells in high salt; type: cell-based, mouse; conditions: 5 μM, high salt 24 hours
How it was run: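 Mouse mIMCD3 cells in triplicate were pretreated 4 h with DMSO or 5 μM test compound (per figure legend). They were then kept 24 h in control medium or NaCl-supplemented medium (500 mOsm/kg), with or without compound. Chromatin immunoprecipitation was followed by real-time PCR with primers for the Pax2 binding site at the AVPR2 promoter. Antibodies included PTIP, H3K4me3 and RNA Pol II CTD.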

Cdh6 = test: Immunoblot of Cdh6 and Pax2 protein in Pax2-positive RCC; type: cell-based, human; conditions: 24 hours
How it was run: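 Pax2-positive human RCC cells grown in RPMI 1640 with 10% FBS were seeded at 5.0 × 10^4 cells/well, attached overnight, then exposed 24 h to increasing test compound concentrations or DMSO. Whole-cell lysates in 2X SDS buffer were run on SDS-PAGE, transferred to PVDF and probed for Cdh6, Pax2 and β-actin with ECL and film detection. Cdh6 densitometry was normalized to β-actin per lane.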

Pax proteins = test: Phosphorylation of Pax proteins in cell systems; type: cell-based; conditions: Fig. S2
[7] = test system: Pax8 binding site at the Slc14a2 promoter; test: ChIP at the Slc14a2 promoter and Pax8 western blot in IMCD cells in high salt; type: cell-based, mouse; conditions: 5 μM, high salt 24 hours
Pax2, Pax8, PTIP = test: Western blot of Pax2, Pax8 and PTIP protein levels in IMCD cells; type: cell-based, mouse; conditions: 5 μM, mIMCD cells
How it was run: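 Mouse IMCD cells were cultured 24 h in normal or high-salt medium with DMSO or 5 μM test compound. Lysates were western blotted for Pax2, Pax8 and PTIP.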

BRE-Luc cells = test: BRE-Luc counter screen; type: cell-based, human; conditions: for Selectivity in PRS4-Luc cells over BRE-Luc cells: 8-point titration, fresh powder, duplicate
How it was run: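 Clonal HEK293 cells with an integrated BRE-Luc reporter, kept in DMEM with 10% FBS at 37°C and 5% CO2, were prepared like the PRS4-Luc cells. 6 × 10^3 cells/well (384-well) went onto plates pre-dosed with test compound or DMSO, in 8-point titrations in duplicate from fresh powder. Plates were incubated overnight, then Steady-Glo was added and luminescence read.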

Pax2 [8] = target: Pax2 (Mus musculus, UniProt P32114); type: cell-based; conditions: for Fold reduction (FR) of luminescence relative to vehicle treated Pax2 transfected PRS4-Luc cells: at 1.56 μM
Pax5 = Pax5 (Homo sapiens, UniProt Q02548); test: PRS4-Luc luciferase reporter assay, Pax5 activation; type: cell-based; conditions: compared with Pax2
Sequence of Pax5 (Q02548 whole entry, species assumed): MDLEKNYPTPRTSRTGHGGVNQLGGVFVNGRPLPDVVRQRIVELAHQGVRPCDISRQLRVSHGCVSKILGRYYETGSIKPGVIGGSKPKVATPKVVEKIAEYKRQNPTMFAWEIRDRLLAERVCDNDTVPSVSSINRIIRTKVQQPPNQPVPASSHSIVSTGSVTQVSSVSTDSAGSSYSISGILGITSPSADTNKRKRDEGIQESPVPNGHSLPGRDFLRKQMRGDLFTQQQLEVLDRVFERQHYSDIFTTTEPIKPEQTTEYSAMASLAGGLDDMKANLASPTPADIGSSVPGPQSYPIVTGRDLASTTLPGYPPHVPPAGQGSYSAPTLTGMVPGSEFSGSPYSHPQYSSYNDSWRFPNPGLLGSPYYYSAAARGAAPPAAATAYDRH

Sequence of Pax2 (Mus musculus, UniProt P32114) (P32114 1-391 isoform P32114-2): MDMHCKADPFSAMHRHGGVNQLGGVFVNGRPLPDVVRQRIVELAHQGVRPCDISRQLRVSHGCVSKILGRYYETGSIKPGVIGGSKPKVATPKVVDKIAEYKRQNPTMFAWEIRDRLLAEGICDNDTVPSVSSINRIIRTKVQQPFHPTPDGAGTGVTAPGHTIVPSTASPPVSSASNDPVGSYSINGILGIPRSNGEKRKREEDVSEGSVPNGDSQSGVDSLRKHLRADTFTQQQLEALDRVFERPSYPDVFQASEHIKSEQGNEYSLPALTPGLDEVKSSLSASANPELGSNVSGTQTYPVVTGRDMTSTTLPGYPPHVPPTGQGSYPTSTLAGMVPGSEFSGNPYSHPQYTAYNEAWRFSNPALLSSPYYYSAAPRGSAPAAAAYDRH
Sequence of Pax8 (Q06710 whole entry, species assumed): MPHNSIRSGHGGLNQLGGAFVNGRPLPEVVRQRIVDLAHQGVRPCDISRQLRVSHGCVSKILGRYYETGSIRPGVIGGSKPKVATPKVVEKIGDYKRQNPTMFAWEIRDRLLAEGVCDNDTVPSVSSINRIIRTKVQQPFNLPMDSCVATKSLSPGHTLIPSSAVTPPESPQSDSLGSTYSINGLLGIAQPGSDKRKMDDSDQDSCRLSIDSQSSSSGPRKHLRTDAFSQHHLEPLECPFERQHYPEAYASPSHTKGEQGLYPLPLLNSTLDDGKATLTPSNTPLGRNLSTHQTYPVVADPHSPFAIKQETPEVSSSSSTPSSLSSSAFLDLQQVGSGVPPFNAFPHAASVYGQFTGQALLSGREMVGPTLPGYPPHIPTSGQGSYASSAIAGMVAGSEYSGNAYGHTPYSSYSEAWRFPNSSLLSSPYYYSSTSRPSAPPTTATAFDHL

Half-life estimation in mouse liver microsomes [3] [min]	Fold reduction (FR) of luminescence relative to vehicle treated Pax2 transfected PRS4-Luc cells (Pax2 [8])	Structure (SMILES)	Increased Avpr2 expression in response to high salt (Avpr2)	Increased UTA1/3 mRNA expression in high salt (UTA1/3)	Histone H3K4me3 and RNA PolII recruitment at the AVPR2 promoter (ChIP) [6]	Increased Pax2 binding to the Avpr2 promoter in high salt (ChIP) [6]	Recruitment of PTIP at the AVPR2 promoter (ChIP) [6]	Increased H3K4me3 and PolII binding at the Slc14a2 promoter (ChIP) [7]	Pax8 protein levels or binding to the Slc14a2 promoter [7]	Recruitment of PTIP and the H3K4 methyltransferase complex at the Slc14a2 promoter (ChIP) [7]	Pax2, Pax8, or PTIP protein levels (Pax2, Pax8, PTIP)	Selectivity in PRS4-Luc cells over BRE-Luc cells (BRE-Luc cells)	also measured
–	–	COc1ccccc1C(=O)Nc1ccc(C(=O)Nc2ccccc2C(=O)O)cc1 [EG1]	–	–	–	–	–	–	–	–	–	–	Maximal inhibition of Pax2 (Pax2 [1]): approximately 50%
7.89	0.58	Cc1ccc(C)c(N2CCN(c3c(C)c(C)nc4ncnn34)CC2)c1 [BG-1]	significantly inhibited	significantly inhibited	prevented	no effect	inhibited	prevent	no effect	inhibit	did not affect	selective activity	Inhibition of Pax8 activation of the PRS4-Luc reporter (Pax8): similarly inhibited; Metabolically active cells (ATP luminescence) [2]: significant drop; pHH3 levels (Pax2 expressing RCC; 1.5 μM): significant reduction; pHH3 levels (Pax2 expressing RCC; 15 μM): significant reduction; pHH3 levels (HEK293 cells): did not significantly change; pHH3 levels [4]: no significant change; Percentage of viable cells (ATP luminescence) (Pax2-positive RCC cells): significantly and dose-dependently lowered; Stability in vivo, rank among the three compounds ([5]; IV 5 mg/kg or PO 15 mg/kg, plasma 0.5-7 h): most stable compound in vivo; Rate of plasma clearance compared to the other two compounds ([5]; intravenous 5 mg/kg single dose): lowest rate of clearance; Cdh6 protein levels (Cdh6; 1.5 μM): significant reduction; Pax2 protein levels (Cdh6; 1.5 μM): no effect; Pax2 protein levels (Cdh6; 15 μM): also reduced; Effect on the phosphorylation of Pax proteins (Pax proteins): could not determine any discernible effects; Change of IC50 of BG1 in combination with EG1 (Pax2 [8]; fixed 10 μM EG1, Prs4-Luc reporter cells, Fig. S3): reduce the IC50; Inhibition of Pax5 activation of the PRS4-Luc reporter (Pax5): similarly inhibited
25.39	0.82	CCc1c(C)nc2ncnn2c1Nc1ccc(Cl)cc1 [BG-3]	–	–	–	–	–	–	–	–	–	selective activity	Signs of cytotoxicity in counter screen (BRE-Luc cells; PRS4-Luc and BRE-Luc cells, up to 50 μM): did not indicate signs of cytotoxicity
46.24	0.78	Cc1nc2ncnn2c(N2CCN(c3ccc(Cl)cc3)CC2)c1C [BG-2]	significantly inhibited	significantly inhibited	prevented	no effect	inhibited	prevent	no effect	inhibit	did not affect	selective activity	Stability in vitro, rank among the three compounds ([3]; mouse liver microsomes): most stable in vitro
